# In paper PMC5012948 (ChemMedChem, 2016):
# Values joined by “and” are separate entries in the source; they are usually repeats but may differ in a detail not shown here. Equal values may be shown once. Read-outs that look alike come from different tables or passages of the source.
# What was measured:
# SaHepPPS = SaHepPPS (Staphylococcus aureus, UniProt Q2FYG6); assay: biochemical; format: biochemical; details: for Kd: substrate inhibition at high substrate concentrations
# [1] = tested on: coupling enzymes (phosphatase and purine nucleoside phosphorylase); assay: Control: inhibition of the coupling enzymes by high FPP and IPP; format: biochemical
# B. subtilis = assay: Synergy/antagonism two-drug combination assay; format: cell-based, Bacillus subtilis; details: 10 + sulfamethoxazole
# Method in brief: (§1)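 Checkerboard-style two-drug combinations of the test compound with antibiotics. Conversely, the test compound ran as a 3× gradient, 40 μg/mL to 18 ng/mL, with each antibiotic at half its MIC. New MICs came from Gompertz fits.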
# S. aureus = assay: Synergy/antagonism two-drug combination assay; format: cell-based, Staphylococcus aureus
# Method in brief: as §1
# [2] = tested on: S. aureus (Newman strain); assay: S. aureus cell growth inhibition; format: cell-based, Staphylococcus aureus
# [3] = tested on: B. subtilis and S. aureus; assay: Synergy/antagonism assays, average FICI over both organisms; format: cell-based; details: drugs in combination with 10, both organisms, n = 24
# Method in brief: as §1
# human FPPS = details: cited from earlier work
structure (smiles),measurement,setting,value
"CC(C)=CCC/C(C)=C/CC/C(C)=C/CO[P@@](=O)(O)OP(=O)(O)O (stereo in doubt) [FPP, farnesyl diphosphate]",Kd,SaHepPPS; Kd (dissociation constant for the inhibitory SES ternary complex),35 µM and ~35 µM
same,inhibition of the coupling enzymes,[1],this is not the case
"CC(C)=CCC/C(C)=C/CC/C(C)=C/CC/C(C)=C/COP(=O)(O)OP(=O)(O)O [GGPP, geranylgeranyl diphosphate]",Km,SaHepPPS; GGPP as substrate,652 µM
same,Vmax,SaHepPPS; GGPP as substrate,2.2 µM/min
same,substrate-inhibition effect at high concentrations,SaHepPPS; high concentrations,did not exhibit the substrate-inhibition effect
"C=C(C)CCOP(=O)(O)OP(=O)(O)O [IPP, isopentenyl diphosphate]",Kd,SaHepPPS; read-out: Kd (dissociation constant for the inhibitory SES ternary complex),300 ± 40 µM
same,inhibition of the coupling enzymes,[1],this is not the case
CCCCCCCCCCCCC[n+]1ccn(CC(P(=O)([O-])O)P(=O)(O)O)c1 (centres unmarked) [compound 10],FICI,B. subtilis,1.73
same,FICI,S. aureus; 10 + ampicillin,1.40
same,FICI,S. aureus; 10 + tetracycline,1.85
same,IC50 for S. aureus cell growth inhibition,[2],7 µg/mL
same,FICIavg,[3],1.43 ± 0.37
"O=P(O)(O)C(O)(Cn1ccnc1)P(=O)(O)O [compound 15, zoledronate]",IC50,SaHepPPS,~100 µM
same,activity against human FPPS,human FPPS,potent activity
